According to article PMC12634867 (Neoplasia (New York, N.Y.), 2025):
Read-outs that look alike come from different tables or passages of the source.

Legend:
[1] = plasma pharmacokinetics of single oral AZD5438 dosing in mice; type: in vivo; conditions: CBA, mouse, 37.5 mg/kg
[2] = clinical phase I tolerability, cancer patients; type: in vivo, human
[3] = tested on: CBA/CaJ mice; assay: multi-cycle cisplatin ototoxicity mouse model, ABR; type: in vivo
[4] = tested on: CBA/CaJ mice; assay: multi-cycle cisplatin ototoxicity mouse model, DPOAE; type: in vivo; conditions: any combination group
[5] = tested on: CBA/CaJ mice; assay: multi-cycle cisplatin ototoxicity mouse model, hair cell counts; type: in vivo
[6] = tested on: CBA/CaJ mice; assay: multi-cycle cisplatin ototoxicity mouse model, survival and general condition; type: in vivo
[7] = tested on: NCCIT cells; assay: NCCIT cell confluence; type: cell-based, human; conditions: for IC50: read-out: IC50, NCCIT cells
[8] = tested on: JKT1 cells; assay: MTT cell viability, JKT1; type: cell-based; conditions: ∼0.02-100 μM AZD5438 together with cisplatin, 24 h MTT
[9] = tested on: SEM-1 cells; assay: MTT cell viability, SEM-1; type: cell-based; conditions: ∼0.02-100 μM AZD5438 together with cisplatin, 24 h MTT
[10] = tested on: NCCIT tumor-bearing SCID mice; assay: NCCIT xenograft mouse model; type: in vivo
How it was run: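 Male SCID mice aged 12 wk were implanted s.c. with 1 × 10⁷ NCCIT cells in 1:1 Matrigel. At mean tumor size ~100 mm³, they were randomized into four groups (n = 10). […] Oral test compound or vehicle (10% DMSO/5% Tween-80/40% PEG-300/45% saline) was given b.i.d. on days 1–3. Cycles lasted 7 days, three in all. Caliper volumes normalized to baseline; two-way ANOVA with Tukey.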

[11] = tested on: cochlear explants; conditions: read-out: EC50 in cochlear explants; protection against cisplatin; cited from earlier work
[12] = tested on: cyclin E/CDK2; conditions: read-out: in vitro IC50 against cyclin E/CDK2; cited from earlier work
[13] = tested on: cyclin B1/CDK1; conditions: read-out: in vitro IC50 against cyclin B1/CDK1; cited from earlier work
[14] = tested on: cyclin D1/CDK4; conditions: read-out: in vitro IC50 against cyclin D1/CDK4; cited from earlier work
[15] = cited from earlier work
[16] = single dose, healthy male volunteers; cited from earlier work
[17] = cited from earlier work; remark: listed apart in the source
[18] = tested on: IMR-32, SH-SY5Y, SKN-AS, SHP-77, H115, A549, Kelly, JKT1, NCCIT; conditions: neuroblastoma, lung and testicular origins; cited from earlier work
[19] = tested on: FVB mice; conditions: cited from earlier work
[20] = tested on: noise-induced hearing loss (NIHL) model; conditions: cited from earlier work
[21] = tested on: mice; conditions: cited from earlier work
[22] = tested on: phosphorylated Rb; conditions: cited from earlier work
[23] = tested on: cyclin A/CDK2; conditions: read-out: in vitro IC50 against cyclin A/CDK2; cited from earlier work
[24] = tested on: CBA/CaJ model; conditions: CBA/CaJ model and retrospective human study; cited from earlier work

Cc1ncc(-c2ccnc(Nc3ccc(S(C)(=O)=O)cc3)n2)n1C(C)C [AZD5438]
Cmax [1]: 1470 ± 916 ng/mL | concentration at 2 h [1]: 621 ± 305 ng/mL | concentration at 3 h [1]: 510 ± 135 ng/mL | estimated MTD ([2]; cancer patients, four times daily (QID), conjectured from NTDs): 20 to 90 mg | human equivalent (tolerated) mouse dose ([2]; extrapolated from tolerated Cmax): ≤ 9.4 mg/kg | Cmax ([2]; human, plasma, oral): < 300 ng/mL | ABR wave 1 amplitudes, protection vs cisplatin only ([3]; any combination group): no significant protection | ABR wave 1 latency, improvement vs cisplatin only ([3]; combination groups, all levels at 8 and 16 kHz): did not reveal significant improvements | DPOAE amplitudes input and output analysis, protection vs cisplatin only [4]: no significant protection | DPOAE thresholds and amplitudes, protection vs cisplatin only [4]: no significant protection | reduction of cisplatin-induced outer hair cell loss ([5]; AZD5438 co-treated groups, 32 kHz region): did not significantly reduce cisplatin-induced outer hair cell loss | inner hair cell loss ([5]; all groups): none of the groups caused any inner hair cell loss | adverse effects based on body weight or behavior ([6]; co-treated animals (Fig. 2, Fig. 3)): no significant adverse effects | mortality during the entire experiments ([6]; multi-cycle cisplatin + AZD5438 b.i.d.): Only a few mice mostly in the cisplatin + 37.5 mg/kg AZD5438 group died | IC50 ([7]; Homo sapiens, NCCIT, 40 h): 1380 nM | cell death of combination vs either drug alone ([7]; cisplatin 5 μM + AZD5438 3 μM, 40 h): significantly higher cell death | interference with cisplatin tumor cell loss, JKT1 [8]: no substantial interferences | interference with cisplatin tumor cell loss, SEM-1 [9]: no substantial interferences | tumor volume, cisplatin + AZD5438 vs cisplatin only ([10]; 9.4 mg/kg b.i.d. oral + cisplatin 3 mg/kg): no significant differences | tumor volume ([10]; AZD5438 only, 9.4 mg/kg b.i.d. oral, vs vehicle): increased at similar rates | body weight ([10]; cisplatin + AZD5438 vs cisplatin only): trend of body weight loss more than the cisplatin only group, although insignificantly | survival ([10]; combination group and AZD5438 only group, 9.4 mg/kg b.i.d.): several deaths occurred | EC50 [11]: 5 nM | IC50 [12]: 6 nM | IC50 [13]: 16 nM | IC50 [14]: 450 nM | dose-dependent linear Cmax values ([15]; oral, animal and human studies): 5 to 1,000 ng/mL | Tmax ([15]; plasma, single oral dose): 30 to 180 min | maximum tolerated dose (MTD) [16]: 80 mg | well tolerated dose ([17]; cancer patient cohort, QID one day weekly): ≤ 90 mg | non-tolerated dose (NTD) ([17]; cancer patients, four times (QID) for one day per week): > 90 mg | non-tolerated dose (NTD) ([17]; cancer patients, four times daily for at least 14 and 28 consecutive days): 40 mg | adverse events ([17]; continuous dosing, 40 mg QID, cancer patients): gastrointestinal in origin, including profound anorexia and fatigue in some patients, accompanied by nausea and vomiting | interference with cisplatin's tumor killing in nine cancer cell lines [18]: does not interfere | protection against CIHL ([19]; oral 75 mg/kg once daily for three days): significantly protected against CIHL at 32 kHz | cisplatin-induced hearing loss (ABR thresholds at 32 kHz) ([19]; transtympanic 50 µM, one hour before and 24 h after cisplatin): significantly attenuated cisplatin-induced hearing loss | protection in NIHL model, co-treatment with dabrafenib ([20]; AZD5438 and dabrafenib, preservation at 8, 16 and 32 kHz): enhanced protection | auditory thresholds in NIHL model ([20]; oral 75 mg/kg): improved auditory thresholds at 8 and 16 kHz | cisplatin-induced nephrotoxicity [21]: protected against cisplatin-induced nephrotoxicity | time after administration within which phosphorylated Rb was modulated [22]: 1 to 3 h | IC50 [23]: 45 nM

CC(C)c1c(C(=O)Nc2ccccc2)c(-c2ccccc2)c(-c2ccc(F)cc2)n1CC[C@@H](O)C[C@@H](O)CC(=O)O [atorvastatin]
auditory protection [24]: 5–8 dB

N.N.[Cl][Pt][Cl] [cisplatin, cis-diamminedichloroplatinum (II)]
IC50 ([7]; single agent, confluency over 40 h): 9000 nM | tumor volume ([10]; cisplatin only, 3 mg/kg, two days per week): completely obliterated the tumor volumes | auditory threshold elevations ([19]; single IP cisplatin 30 mg/kg, 8, 16 and 32 kHz): 5–20 dB
